Tests used:
Format in all cases: cell-based
A549 = assay: Cytotoxicity against human A549 cells after 72 hrs; details: for EC50: Homo sapiens, A549, 72 h; for Activity: human, a549, 72 h
Outline: (§1)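 Sulforhodamine B assay run per the NCI procedure. Cells grown at 37 °C, humidified 5% CO2, in RPMI-1640 with 25 mM HEPES, […], 10% (v/v) FBS and 100 µg/mL kanamycin. Compounds dissolved in DMSO (final ≤1% v/v) and applied continuously for 72 h. EC50 is the concentration cutting cell number by 50%, interpolated from dose-response data. Assays run in triplicate. Doxorubicin served as positive control.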

PC-3 = assay: Cytotoxicity against human PC3 cells after 72 hrs; details: for EC50: Homo sapiens, PC-3, 72 h; for Activity: human, pc-3, 72 h; outline: as §1
KB = assay: Cytotoxicity against human KB cells after 72 hrs; details: for EC50: Homo sapiens, KB; for Activity: human, kb; outline: as §1
[1] = Cytotoxicity against human multidrug-resistant KB-VIN cells after 72 hrs; details: for EC50: Homo sapiens, KBVIN; for Activity: human, kb-vin; outline: as §1
1A9 = assay: Cytotoxicity against human 1A9 cells after 72 hrs; details: for EC50: Homo sapiens, 1A9, 72 h; for Activity: human, 1a9, 72 h; outline: as §1
MCF7 = assay: Cytotoxicity against human MCF7 cells after 72 hrs; details: for EC50: Homo sapiens, MCF7, 72 h; for Activity: human, mcf7, 72 h; outline: as §1

SMILES	EC50 (A549) [nM]	EC50 (PC-3) [nM]	EC50 (KB) [nM]	EC50 [1] [µM]	EC50 (1A9) [nM]	EC50 (MCF7) [µM]	Activity (A549)	Activity (PC-3)	Activity (KB)	Activity [1]	Activity (1A9)	Activity (MCF7)
C=C1C(=O)[C@@]23CCC4[C@H](C(=O)OC)CCC[C@@]4(C)[C@@H]2CC[C@@H]1C3 (some centres not stated)	4400	3100	1300	1.3	700	5						
C=C1C(=O)[C@@]23CCC4[C@H](C(=O)OC)C[C@@H](OC(=O)[C@@H]5OC(c6ccccc6)=N[C@H]5c5ccccc5)C[C@@]4(C)[C@@H]2CC[C@@H]1C3 (some centres not stated)	2200	2200	3000	4.8	1800	11.8						
C=C1C(=O)[C@@]23CCC4[C@H](C(=O)OC)C[C@@H](OC(=O)[C@H](O)[C@@H](NC(=O)c5ccccc5)c5ccccc5)C[C@@]4(C)[C@@H]2CC[C@@H]1C3 (some centres not stated)	1700	600	2600	3.5	400	1.5						
C=C1C(=O)[C@@]23CCC4[C@H](C(=O)OC)C[C@@H](OS(=O)(=O)c5ccc(C)cc5)C[C@@]4(C)[C@@H]2CC[C@@H]1C3 (some centres not stated)	2300	2600	1400	3.5	500	4.3						
C=C1C(=O)[C@@]23CCC4[C@H](C(=O)OC)C[C@@H](OC(=O)c5ccc6c(c5)OCO6)C[C@@]4(C)[C@@H]2CC[C@@H]1C3 (some centres not stated)	19000	9200	1100	3	3000	21.4						
C=C1C(=O)[C@@]23CCC4[C@H](C(=O)OC)C[C@@H](OC(C)=O)C[C@@]4(C)[C@@H]2CC[C@@H]1C3 (some centres not stated)	3300	1400	3600	4	500	0.9						
C=C1C(=O)[C@@]23CCC4[C@H](C(=O)OC)C[C@@H](O)C[C@@]4(C)[C@@H]2CC[C@@H]1C3 (some centres not stated)	1000	4000	1500	2.6	300	2						
C=C1[C@@H]2CC[C@@H]3[C@@](CCC4[C@H](C(=O)OC)C/C(=N\NS(=O)(=O)c5ccc(C)cc5)C[C@]43C)(C2)[C@@H]1O (some centres not stated)	24500	15800	18100	20.4	7500	18						
C=C1C(=O)[C@@]23CCC4[C@H](C(=O)OC)CC(=O)C[C@@]4(C)[C@@H]2CC[C@@H]1C3 (some centres not stated) [ATRACTYLIGENIN METHYL ESTER]	3400	1100	1600	1.6	200	1						
C=C1[C@@H]2CC[C@@H]3[C@@](CCC4[C@H](C(=O)OC)C[C@@H](O)C[C@]43C)(C2)[C@@H]1O (some centres not stated) [ATRACTYLIGENIN METHYL ESTER]							Not Active	Not Active	Not Active	Not Active	Not Active	Not Active
C=C1[C@@H]2CC[C@@H]3[C@@](CCC4[C@H](C(=O)O)C[C@@H](O)C[C@]43C)(C2)[C@@H]1O (some centres not stated) [ATRACTYLIGENIN]							Not Active	Not Active	Not Active	Not Active	Not Active	Not Active
COc1cccc2c1C(=O)c1c(O)c3c(c(O)c1C2=O)C[C@@](O)(C(=O)CO)C[C@@H]3O[C@H]1C[C@H](N)[C@H](O)[C@H](C)O1 [DOXORUBICIN]	900	2000	400	1.7	100	0.2						

Reference: ChEMBL document CHEMBL1143014, “Cytotoxic activity of some natural and synthetic ent-kauranes” (J Nat Prod, 2007)
